In ChEMBL document CHEMBL1152410, “Cytotoxic pentacyclic triterpenoids from Combretum sundaicum and Lantana camara as inhibitors of Bcl-xL/BakBH3 domain peptide interaction” (J Nat Prod, 2009):

Tests used:
KB = assay: Cytotoxicity against human KB cells; format: functional, cell-based
Procedure, shortened: (§1)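 Cell growth-inhibition assay run by a previously published procedure, with Taxotere as the reference compound.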

HCT-116 = assay: Cytotoxicity against human HCT116 cells; format: functional, cell-based; procedure, shortened: as §1
MCF7 = assay: Cytotoxicity against human MCF7 cells; format: functional, cell-based; procedure, shortened: as §1
L1210 = assay: Cytotoxicity against mouse L1210 cells; format: functional, cell-based; procedure, shortened: as §1
Bcl-2-like protein 1 = Bcl-2-like protein 1 (Homo sapiens, UniProt Q07817); assay: Binding affinity to Bcl-xL by fluorescein-labeled Bak-BH3 peptide competition binding assay
Procedure, shortened: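 Fluorescence polarization displacement: test compound competes with fluorescein-labeled Bak BH3-domain peptide for binding to Bcl-xL. Ki is derived as the dissociation constant at equilibrium against this reference ligand. Unlabeled Bak(BH3) peptide and a substituted terphenyl derivative serve as positive controls. Runs are done in duplicate.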

Bcl-2-like protein 1, sequence (Q07817 whole entry): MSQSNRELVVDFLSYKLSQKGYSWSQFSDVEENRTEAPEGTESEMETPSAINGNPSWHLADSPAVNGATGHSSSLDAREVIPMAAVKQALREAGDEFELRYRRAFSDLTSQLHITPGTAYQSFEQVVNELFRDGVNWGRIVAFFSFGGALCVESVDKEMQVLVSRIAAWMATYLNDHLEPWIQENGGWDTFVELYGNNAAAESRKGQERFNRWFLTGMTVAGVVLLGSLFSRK

Compound	IC50 (KB)	IC50 (HCT-116)	IC50 (MCF7)	IC50 (L1210)	Ki (Bcl-2-like protein 1)
CC(C)=CC(=O)O[C@@H]1CC(C)(C)C[C@@H]2C3=CC[C@@H]4[C@@]5(C)CCC(=O)[C@](C)(CO)[C@@H]5CC[C@@]4(C)[C@]3(C)CC[C@]21C(=O)O	35.5 µM	11.4 µM	42.5 µM	12.3 µM	5.3 µM
COC(=O)[C@]1(C)CC[C@]2(C)CC[C@]3(C)C(=CC[C@@H]4[C@@]5(C)[C@@H](O)C[C@H](O)[C@@](C)(COC(C)=O)[C@@H]5CC[C@]43C)[C@H]2C1	2.9 µM	1.7 µM	4.6 µM		> 100 µM
CC(=O)O[C@@]12CO[C@@H]1C[C@H](O)[C@@]1(C)C(=O)[C@H](O)C3=C(C)[C@@H](OC(=O)[C@H](O)[C@@H](NC(=O)OC(C)(C)C)c4ccccc4)C[C@@](O)([C@@H](OC(=O)c4ccccc4)[C@H]21)C3(C)C [DOCETAXEL]	0.00015 µM	0.0012 µM	0.0007 µM		
CC(=O)OC[C@]1(C)[C@@H](OC(C)=O)C[C@H](O[C@@H]2O[C@@H](C)[C@H](O)[C@@H](O)[C@H]2O)[C@]2(C)[C@H]3CC=C4[C@H]5C[C@](C)(C(=O)O)CC[C@]5(C)CC[C@@]4(C)[C@]3(C)CC[C@@H]12	8.2 µM	8 µM	10.5 µM		7.2 µM
CC(=O)OC[C@]1(C)[C@@H](OC(C)=O)C[C@H](O)[C@]2(C)[C@H]3CC=C4[C@H]5C[C@](C)(C(=O)O)CC[C@]5(C)CC[C@@]4(C)[C@]3(C)CC[C@@H]12	5.4 µM	4.7 µM	6 µM		17.8 µM
C/C=C(/C)C(=O)O[C@@H]1CC(C)(C)C[C@H]2C3=CC[C@@H]4[C@@]5(C)CCC(=O)C(C)(C)[C@@H]5CC[C@@]4(C)[C@]3(C)CC[C@@]12C(=O)O [LANTADENE A]	15.8 µM	41.8 µM	44.7 µM	16.3 µM	> 100 µM
COC(=O)[C@]1(C)CC[C@]2(C)CC[C@]3(C)C(=CC[C@@H]4[C@@]5(C)[C@@H](O[C@@H]6O[C@@H](C)[C@H](O)[C@@H](O)[C@H]6O)C[C@H](OC(C)=O)[C@@](C)(COC(C)=O)[C@@H]5CC[C@]43C)[C@H]2C1	0.9 µM	0.3 µM	0.6 µM		> 100 µM
C/C=C(/C)C(=O)O[C@@H]1CC(C)(C)C[C@@H]2C3=CC[C@@H]4[C@@]5(C)CCC(=O)[C@](C)(CO)[C@@H]5CC[C@@]4(C)[C@]3(C)CC[C@]21C(=O)O [ICTEROGENIN]	15 µM	5.8 µM	11.3 µM	6.8 µM	7.6 µM
CC(C)=CC(=O)O[C@@H]1CC(C)(C)C[C@@H]2C3=CC[C@@H]4[C@@]5(C)CCC(=O)C(C)(C)[C@@H]5CC[C@@]4(C)[C@]3(C)CC[C@]21C(=O)O [LANTADENE B]	25.3 µM	11.4 µM	44 µM	16.1 µM	> 100 µM
COC(=O)[C@]1(C)CC[C@]2(C)CC[C@]3(C)C(=CC[C@@H]4[C@@]5(C)[C@@H](O[C@@H]6O[C@@H](C)[C@H](O)[C@@H](O)[C@H]6O)C[C@H](O)[C@@](C)(COC(C)=O)[C@@H]5CC[C@]43C)[C@H]2C1	0.7 µM	0.4 µM	0.5 µM		> 100 µM
